# Source: PubChem BioAssay
# The full list was thinned out, with hits kept by preference.
# CHOP inh: CHOP inhibition in unfolded protein response. CHO-K1 CHOP-promoter luciferase, tunicamycin-induced, 15-18 h. inhibition, % at 10 µM. hit rate 3.8% among 220,000. AID 2732;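 active = compounds that reduced the stress-induced luciferase reporter signal by more than about 70% of percent inhibition, limit read from the data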;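 also: 0% = tunicamycin plus vehicle and 100% = wells without tunicamycin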
# Fh CTSL1 inh: cathepsin L1 inhibition, PFM18AAP counter-screen; inhibition, % at 5.96 µM; recombinant F. hepatica cathepsin L1, Z-Leu-Arg-MCA fluorescence; hit rate 0.49% among 300,000;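 active = inhibition above the mean of all tested compounds plus 3 SD, set per screening campaign, cut at about 17% in these data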;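 also: 0% = plate median of test compound wells and 100% = 1 µM Z-Phe-Ala-diazomethylketone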
# XBP1 UPR activ: adaptive UPR (XBP1) activation; CHO-XBP1 luciferase reporter, IRE1-XBP1 UPR activation, luminescence; percent of tunicamycin response, DMSO as zero; activation, % at 20 µM; hit rate 0.33% among 330,000;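 active = versus positive control, 20 µM dose yields 30% or more activation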;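 also: 100% = tunicamycin at 10 µg/mL and 0% = DMSO only wells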
#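 assay system = CHO-XBP1 luciferase reporter cells | amount = 1000 cells/well | buffer or medium = F12 plus 10% FBS | compound dosing = single point, 20 µM final compound, 1% DMSO | incubation = 16-18 h cell attachment at 37 °C, then 6 h compound exposure | detection = Steady-Glo luminescence read | controls = tunicamycin 10 µg/mL and vehicle-only wells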
# UPR CHOP act: apoptotic UPR (CHOP) activation | activation, % at 10 µM | CHO-CHOP luciferase reporter, luminescence; percent of tunicamycin response over DMSO baseline | hit rate 0.34% among 330,000;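 active = at 10 µM dose, activation of 40% or more, normalized to positive control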;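 also: 100% = tunicamycin at 10 µg/mL and 0% = DMSO alone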
#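 Material: CHO-CHOP cells, stable luciferase reporter of PERK-eIF2a-CHOP signalling; quantity: 500 reporter cells seeded per well; buffer or medium: F12 medium containing 10% fetal bovine serum; compound: one dose, 10 µM in 0.5% DMSO; incubation: 6 h compound treatment, 37 °C; measured by: Steady-Glo luciferase luminescence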
# UCH37 DUB inh: human UCH37 deubiquitinating enzyme inhibition; Q9Y5K5; purified proteasome/UCH37, Ub-AMC cleavage fluorescence; inhibition, % (no concentration beside the values); hit rate 0.33% among 330,000;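 active = mean inhibition over replicate wells above about 20%, limit read from the data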;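 also: 0% = compound-free wells with enzyme and 100% = wells lacking proteasome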
# Target sequence (Q9Y5K5 whole entry, looked up): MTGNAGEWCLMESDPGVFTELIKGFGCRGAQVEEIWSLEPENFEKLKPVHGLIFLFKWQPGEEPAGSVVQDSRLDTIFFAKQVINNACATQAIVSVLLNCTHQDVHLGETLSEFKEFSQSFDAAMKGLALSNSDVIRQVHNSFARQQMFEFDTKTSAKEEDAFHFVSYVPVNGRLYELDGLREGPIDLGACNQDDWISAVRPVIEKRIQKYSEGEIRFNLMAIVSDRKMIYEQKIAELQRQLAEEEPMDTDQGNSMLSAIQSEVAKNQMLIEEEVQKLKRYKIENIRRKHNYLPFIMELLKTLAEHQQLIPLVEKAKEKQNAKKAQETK
#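 assay system = human UCH37 enzyme supplied as purified proteasome complex | amount = proteasome at 0.15 nM in the dispensed enzyme solution | schedule = 30 min compound-proteasome preincubation then 25 min substrate reaction, room temperature | measured by = fluorescence, ex 355 nm, em 460 nm | benchmarks = no-proteasome wells (full inhibition) and compound-free wells (no inhibition)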
# * = called active by the depositor; · = no result given.
SMILES,CHOP inh,Fh CTSL1 inh,XBP1 UPR activ,UPR CHOP act,UCH37 DUB inh
COc1ccccc1NCC(=O)NN=C(C)c1ccc(Br)s1,·,·,·,·,3
O=C(COC(=O)c1cn(-c2ccccc2)nc1-c1ccccc1)Nc1ncc(Cl)cc1Cl,77*,-2,-4,-1,1
CCOC(=O)C1(CCC(C)C)CC(CSc2nc3ccccc3[nH]2)OC1=O (stereo not drawn),89*,4,-5,-3,2
O=C(Cc1ccccc1)NC(=S)Nc1cc(C(F)(F)F)ccc1Cl,95*,5,-2,-1,7
O=C1c2cccc3cccc(c23)C(=O)C1(O)O,·,18*,0,3,8
O=C(CCCN1C(=O)/C(=C/c2ccccc2Cl)SC1=S)NNC(=O)c1ccccc1Cl,95*,0,-4,-6,3
C=CCN1C(=O)/C(=C/c2ccc(OC)cc2)SC1=Nc1nccs1,·,·,·,·,-5
CCOc1ccc2c(c1)C(C)=CC(C)(C)N2S(=O)(=O)c1ccc(C)cc1,-16,·,17,1,1
COc1ccc(/C(O)=C/c2nc3ccc(C(=O)NCCc4cccc(C)c4)cc3[nH]c2=O)cc1OC,73*,-4,-5,0,6
CC(/C=C/c1ccccc1)=NNc1nc2c(c(=O)[nH]c(=O)n2C)n1CCO,·,·,·,·,9
Cc1cc(C)c(S(=O)(=O)/N=C2\C=C(NS(=O)(=O)c3ccccc3)C(=O)c3ccccc32)c(C)c1,·,-1,-4,5,·
Brc1cc2c(cc1Br)OCCOCCOCCOCCO2,3,-4,-3,-2,-2
O=C1CN(C(=O)COC(=O)c2cccs2)c2ccccc2N1,·,·,-1,-1,2
CC(C)OC(=O)n1c(=S)oc2ccccc21,49,-2,-4,-2,2
Cc1cccc(COCC(CC(C)C)N2CCN(C(=O)c3ccc(C(C)(C)C)cc3)CCC2=O)c1 (stereo not drawn),71*,6,2,2,2
Cc1ccccc1OCC(O)CN1CCN(c2ccc(Cl)cc2)CC1 (stereo not drawn),82*,2,-2,1,5
CC[N+](CC)(CC)CC(=O)Nc1c(C)cccc1C,20,21*,-1,1,6
CCCC(=O)Nc1nc2ccc3nc(C)sc3c2s1,75*,-2,-1,5,0
COc1ccc(C=NNc2nnc(-c3ccccc3)c(=O)[nH]2)cc1,·,·,·,·,9
CC(=O)N(/N=C1\Sc2ccccc2C1=O)c1ccccc1C,·,87*,10,6,·
C=CCc1cccc(C=Nn2c(C)nnc2C)c1O,·,·,·,·,4
S=C(NNc1ccc2ccccc2c1)NC1CCCCC1,81*,-4,-1,5,-2
CCCc1cc(C(=O)OC)c(NC(=O)CCCC(=O)O)s1,9,0,1,-1,3
O=C(CSc1nc2sc3c(c2c(=O)n1-c1ccccc1)CCCC3)NN=Cc1ccc(C(=O)O)cc1,·,·,·,·,-8
N#C/C(C(N)=O)=c1/ccc2c(c1)N1C3=C(CCCC3)CC3CCCCC31N=2 (stereo not drawn),82*,1,4,1,·
SMILES,CHOP inh,Fh CTSL1 inh,XBP1 UPR activ,UPR CHOP act,UCH37 DUB inh
CC(C)(C)c1ccc(-c2c(C#N)c(N)nc3c2CCCC3)s1,9,4,3,1,-39
Cc1ccc(C(=O)/C=C/c2c[nH]c3ccccc23)cc1,81*,2,-1,6,-6
CCn1cc(/C=C/c2cc[n+](C)cc2)c2ccccc21,·,5,·,·,20*
Cc1ccc(-c2nc(CSCC(=O)N3CCN(C(=O)c4ccco4)CC3)c(C)o2)cc1,35,-10,-4,-1,2
O=C(NN=Cc1coc2ccccc2c1=O)c1cc2ccccc2o1,·,·,·,·,-43
CC(=O)NN=C(c1ccccc1)C(O)c1ccccc1 (stereo not drawn),·,·,·,·,2
Cc1ccc2ccc(C(Nc3ccccn3)c3ccccc3)c(O)c2n1 (stereo not drawn),-51,-4,2,3,4
COC(=O)c1ccc2c(=O)n(CCO)c(=S)[nH]c2c1,-17,-1,-3,1,-3
Cc1c(C(=O)NN=Cc2ccc(N3CCOCC3)cc2)nc2ccccn12,·,·,·,·,-37
CCOC(=O)C1=C(C)NC(=S)NC1c1ccc(-c2cccc(Cl)c2C)o1 (stereo not drawn),75*,15,-3,-5,-2
CC1(C)CC2CC(C)(CN2C(=O)c2cc(-c3ccccc3O)on2)C1 (stereo not drawn),76*,4,1,3,1
COC(=O)N/N=C/c1cn(Cc2ccc(Cl)cc2Cl)c2ccccc12,80*,3,-1,0,·
CN1C[C@@H](c2ccc(Cl)c(Cl)c2)[C@@]2(COc3ccccc3C2=O)[C@@]12C(=O)Nc1ccccc12,·,·,·,·,2
Cc1nn(CC(O)CN2c3ccccc3Sc3ccccc32)c(C)c1Br (stereo not drawn),77*,6,-1,-2,4
CCCNC(=O)C(Sc1ccccc1)c1ccccc1 (stereo not drawn),11,36*,-1,-2,4
C=C(C)C1CC=C(C)C(=NNC(=O)c2ccc(NC(=O)CC)cc2)C1 (stereo not drawn),·,·,·,·,2
CC(=O)Nc1ccc(NC(=O)N2CCCCC2)cc1,11,20*,-2,-2,1
O=C(CSc1nc2ccccc2c(=O)n1Cc1ccc(Cl)cc1)NCc1cccs1,73*,-1,-3,0,1
CC(C)n1c2ccccc2c2nnc(SCC(=O)OCN3C(=O)c4ccccc4C3=O)nc21,90*,-3,-1,1,1
CCCNCC1C(Oc2ccc(Cl)cc2Cl)C(=O)N1c1cccc(C)c1C (stereo not drawn),-2,-1,-2,-1,1
O=C(NN=Cc1cc(Cl)ccc1O)c1ccccc1Br,·,·,·,·,-2
O=S(=O)(O)c1cccc(N=Nc2c(O)ccc3ccccc23)c1,12,1,-2,-2,22*
COc1cccc(NC(=O)Nc2nnc(N3C(C)CCCC3C)s2)c1 (stereo not drawn),20,-6,-2,1,2
N#CC(C(=O)Nc1ccc(Cl)cc1)=C1Nc2ccccc2N1,90*,8,4,2,0
N=C1C(=O)OCC1c1ccccc1NC(=O)Nc1ccccc1 (stereo not drawn),8,-4,-4,-1,1
SMILES,CHOP inh,Fh CTSL1 inh,XBP1 UPR activ,UPR CHOP act,UCH37 DUB inh
CCC(=O)N1CCN(c2cc(C)ccc2C)CC1,15,1,-1,1,2
Cc1cc(Cl)ccc1OC(C)C(=O)Nc1ccccc1N1CCOCC1 (stereo not drawn),74*,-1,-2,1,3
Cc1ccc(S(=O)(=O)CCC(=O)c2ccc(F)cc2)cc1,·,43*,-7,3,2
O=c1cc(N2CCCCC2)c(-c2ccccc2)nn1Cc1ccccc1,85*,0,0,0,8
CC(=NNS(=O)(=O)c1ccc(Cl)c([N+](=O)[O-])c1)c1ccc(C)o1,·,·,·,·,8
COc1ccccc1Oc1ccc2c(c1)C(=O)N(c1cccc(O)c1)C2=O,90*,1,-2,5,2
ON=C(C[n+]1ccccc1)c1ccc(Br)cc1,·,·,·,·,1
CC1(C)CN(c2ccsc2C(=O)O)C1=O,-6,26*,1,-3,-3
